How the values were obtained:
[1] = system: SR; test: Cytotoxicity against human SR cells assessed as cell growth at 10 uM after 48 hrs by SRB assay relative to untreated control; type: functional; details: read-out: Activity
Outline: (§1)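 NCI-60 single-dose screen. Compounds were added to the cultures at 10 μM and incubated for 48 h. The end point was sulforhodamine B protein staining read spectrophotometrically. Growth is reported as percent of untreated control cells.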

[2] = system: SF-295; test: Cytotoxicity against human SF295 cells assessed as cell growth at 10 uM after 48 hrs by SRB assay relative to untreated control; type: functional; details: SF-295, 48 h, read-out: Activity
Outline: (§2)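 NCI-60 one-dose screen: each agent added at 10 µM, cultures incubated 48 h. Endpoint by sulforhodamine B protein-binding dye read spectrophotometrically; growth expressed as percent of untreated control cells.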

[3] = system: IGROV-1; test: Cytotoxicity against human IGROV1 cells assessed as cell growth at 10 uM after 48 hrs by SRB assay relative to untreated control; type: functional; details: IGROV-1, 48 h, read-out: Activity
Outline: (§3)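 NCI-60 panel screen at a single concentration of 10 μM with 48 h incubation. Cell density measured by sulforhodamine B protein-binding dye and read spectrophotometrically. Growth expressed as percent of untreated control cells.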

[4] = system: SF-268; test: Cytotoxicity against human SF268 cells assessed as cell growth at 10 uM after 48 hrs by SRB assay relative to untreated control; type: functional; details: SF-268, 48 h, read-out: Activity; outline: as §2
[5] = system: A498; test: Cytotoxicity against human A498 cells assessed as cell growth at 10 uM after 48 hrs by SRB assay relative to untreated control; type: functional; details: A498, 48 h, read-out: Activity; outline: as §3
[6] = system: RPMI-8226; test: Cytotoxicity against human RPMI8226 cells assessed as cell growth at 10 uM after 48 hrs by SRB assay relative to untreated control; type: functional; details: RPMI-8226, 48 h, read-out: Activity; outline: as §2
[7] = system: SNB-75; test: Cytotoxicity against human SNB75 cells assessed as cell growth at 10 uM after 48 hrs by SRB assay relative to untreated control; type: functional; details: SNB-75, 48 h, read-out: Activity; outline: as §1
[8] = system: 786-0; test: Cytotoxicity against human […] cells assessed as cell growth at 10 uM after 48 hrs by SRB assay relative to untreated control; type: functional; details: 786-0, 48 h, read-out: Activity; outline: as §3
[9] = system: K562; test: Cytotoxicity against human K562 cells assessed as cell growth at 10 uM after 48 hrs by SRB assay relative to untreated control; type: functional; details: K562, 48 h, read-out: Activity; outline: as §3
[10] = system: TK-10; test: Cytotoxicity against human TK10 cells assessed as cell growth at 10 uM after 48 hrs by SRB assay relative to untreated control; type: functional; details: TK-10, 48 h, read-out: Activity; outline: as §1
[11] = system: MOLT-4; test: Cytotoxicity against human MOLT4 cells assessed as cell growth at 10 uM after 48 hrs by SRB assay relative to untreated control; type: functional; details: MOLT-4, 48 h, read-out: Activity; outline: as §2
[12] = system: LOX IMVI; test: Cytotoxicity against human LOXIMVI cells assessed as cell growth at 10 uM after 48 hrs by SRB assay relative to untreated control; type: functional; details: read-out: Activity; outline: as §3
[13] = system: MDA-MB-435; test: Cytotoxicity against human MDA-MB-435 cells assessed as cell growth at 10 uM after 48 hrs by SRB assay relative to untreated control; type: functional; details: MDA-MB-435, 48 h, read-out: Activity; outline: as §2
[14] = system: HL-60(TB); test: Cytotoxicity against human HL-60(TB) cells assessed as cell growth at 10 uM after 48 hrs by SRB assay relative to untreated control; type: functional; details: HL-60, 48 h, read-out: Activity
Outline: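 NCI-60 human tumour cell line panel; a single 10 µM concentration was added to the cultures and incubated 48 h. Endpoint was sulforhodamine B protein-binding dye read spectrophotometrically, with growth reported as percent of untreated control cells.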

[15] = system: SW-620; test: Cytotoxicity against human SW620 cells assessed as cell growth at 10 uM after 48 hrs by SRB assay relative to untreated control; type: functional; details: SW-620, 48 h, read-out: Activity; outline: as §1
[16] = system: Malme-3M; test: Cytotoxicity against human MALME-3M cells assessed as cell growth at 10 uM after 48 hrs by SRB assay relative to untreated control; type: functional; details: read-out: Activity; outline: as §3
[17] = system: MCF7; test: Cytotoxicity against human MCF7 cells assessed as cell growth at 10 uM after 48 hrs by SRB assay relative to untreated control; type: functional; details: MCF7, 48 h, read-out: Activity; outline: as §3
[18] = system: U-251; test: Cytotoxicity against human U251 cells assessed as cell growth at 10 uM after 48 hrs by SRB assay relative to untreated control; type: functional; details: U-251, 48 h, read-out: Activity; outline: as §1
[19] = system: NCI-H23; test: Cytotoxicity against human NCI-H23 cells assessed as cell growth at 10 uM after 48 hrs by SRB assay relative to untreated control; type: functional; details: NCI-H23, 48 h, read-out: Activity; outline: as §2
[20] = system: HCT-116; test: Cytotoxicity against human HCT116 cells assessed as cell growth at 10 uM after 48 hrs by SRB assay relative to untreated control; type: functional; details: HCT-116, 48 h, read-out: Activity; outline: as §3
[21] = system: MDA-MB-468; test: Cytotoxicity against human MDA-MB-468 cells assessed as cell growth at 10 uM after 48 hrs by SRB assay relative to untreated control; type: functional; details: MDA-MB-468, 48 h, read-out: Activity; outline: as §2
[22] = system: DU-145; test: Cytotoxicity against human DU145 cells assessed as cell growth at 10 uM after 48 hrs by SRB assay relative to untreated control; type: functional; details: DU-145, 48 h, read-out: Activity; outline: as §3
[23] = system: PC-3; test: Cytotoxicity against human PC3 cells assessed as cell growth at 10 uM after 48 hrs by SRB assay relative to untreated control; type: functional; details: PC-3, 48 h, read-out: Activity; outline: as §2
[24] = system: A549; test: Cytotoxicity against human A549 cells assessed as cell growth at 10 uM after 48 hrs by SRB assay relative to untreated control; type: functional; details: A549, 48 h, read-out: Activity; outline: as §3
[25] = species: Ovis aries; test: Inhibition of sheep brain tubulin polymerization at 100 uM after 40 mins by DAPI staining-based fluorescence assay
Outline: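 Microtubular protein was purified from sheep brain by two assembly/disassembly cycles (37 °C/0 °C) in MES buffer (100 mM MES pH 6.6, 1 mM EGTA, 0.5 mM MgCl₂). Compound in DMSO was added to 10 µM tubulin with 10 µM DAPI and incubated 40 min at RT. GTP (1 mM) was then added, and assembly was followed by DAPI fluorescence at 37 °C.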

[26] = system: UACC-62; test: Cytotoxicity against human UACC62 cells assessed as cell growth at 10 uM after 48 hrs by SRB assay relative to untreated control; type: functional; details: UACC-62, 48 h, read-out: Activity; outline: as §1
[27] = system: KM12; test: Cytotoxicity against human KM12 cells assessed as cell growth at 10 uM after 48 hrs by SRB assay relative to untreated control; type: functional; details: KM12, 48 h, read-out: Activity; outline: as §3
[28] = system: HOP-62; test: Cytotoxicity against human HOP62 cells assessed as cell growth at 10 uM after 48 hrs by SRB assay relative to untreated control; type: functional; details: HOP-62, 48 h, read-out: Activity; outline: as §3

SMILES	growth at 10 µM [1]	growth at 10 µM [2]	growth at 10 µM [3]	growth at 10 µM [4]	growth at 10 µM [5]	growth at 10 µM [6]	growth at 10 µM [7]	growth at 10 µM [8]	growth at 10 µM [9]	growth at 10 µM [10]	growth at 10 µM [11]	growth at 10 µM [12]	growth at 10 µM [13]	growth at 10 µM [14]	growth at 10 µM [15]	growth at 10 µM [16]	growth at 10 µM [17]	growth at 10 µM [18]	growth at 10 µM [19]	growth at 10 µM [20]	other results
Cc1ccc(C2=Nc3nc4ccccn4c3C(=O)[C@H](C)N2)cc1	42.2%	87.4%	70.9%	99.7%	99.1%	88.6%	68%	98.4%	47.1%	96%	75.9%	88.6%	25.7%	87.5%	82.3%	82.6%	71.2%	95.5%	85%	91.1%	growth at 10 µM [21]: 91.1%; growth at 10 µM [22]: 112%; growth at 10 µM [23]: 72.9%; growth at 10 µM [24]: 92.9%; inhibition [25]: 16%; growth at 10 µM [26]: 80.1%; growth at 10 µM [27]: 70.3%; growth at 10 µM [28]: 62.9%
COc1ccc(C2=Nc3nc4ccccn4c3C(=O)[C@H](C)N2)cc1	80.4%	98.2%	89.3%	104%	105%	88.5%	81.9%	98.5%	86.8%	99.2%	84.4%	87.6%	90.2%	90.6%	106%	94.3%	72%	98.5%	93.5%	95.9%	growth at 10 µM [21]: 76.5%; growth at 10 µM [22]: 113%; growth at 10 µM [23]: 87.3%; growth at 10 µM [24]: 106%; inhibition [25]: 20%; growth at 10 µM [26]: 94.3%; growth at 10 µM [27]: 102%; growth at 10 µM [28]: 80.4%
C[C@@H]1NC(c2ccc(N(C)C)cc2)=Nc2nc3ccccn3c2C1=O	86.6%	92.1%	84.8%	103%	88.8%	84.9%	70%	102%	82.2%	86%	84.2%	87%	94.5%	89.6%	85.3%	100%	66%	94.8%	79.8%	101%	growth at 10 µM [21]: 72.3%; growth at 10 µM [22]: 109%; growth at 10 µM [24]: 103%; inhibition [25]: 55%; growth at 10 µM [26]: 83.7%; growth at 10 µM [27]: 96.3%; growth at 10 µM [28]: 74.2%
C[C@H]1NC(c2ccc(Br)cc2)=Nc2nc3ccccn3c2C1=O	77.7%	96.9%	81.1%	99.8%	87.6%	91%	89.3%	89.1%	84.8%	98.3%	79.7%	92.3%	95.4%	91.1%	97%	101%	65.1%	101%	90.7%	90.2%	growth at 10 µM [21]: 102%; growth at 10 µM [22]: 108%; growth at 10 µM [23]: 83.8%; growth at 10 µM [24]: 99.6%; inhibition [25]: 26%; growth at 10 µM [26]: 84%; growth at 10 µM [27]: 102%; growth at 10 µM [28]: 69.8%
C[C@@H]1NC(c2ccccc2)=Nc2nc3ccccn3c2C1=O	106%	89%	88.2%	103%	84.6%	85.7%	82.8%	103%	108%	135%	98.2%	84.2%	91.6%	135%	93.5%	99.5%	67.2%	102%	91.9%	98.4%	growth at 10 µM [21]: 99.9%; growth at 10 µM [22]: 116%; growth at 10 µM [23]: 82.5%; growth at 10 µM [24]: 103%; inhibition [25]: 7%; growth at 10 µM [26]: 104%; growth at 10 µM [27]: 98.9%; growth at 10 µM [28]: 102%

Source: ChEMBL document CHEMBL3124806, “Imidazopyridine-fused [1,3]-diazepinones: synthesis and antiproliferative activity” (Eur J Med Chem, 2014)
